According to publication PMC11452492 (Nature Communications, 2024):

How the values were obtained:
JNK1 = JNK1 (Homo sapiens, UniProt P45983); assay: in vitro JNK1 PhALC kinase assay; format: biochemical
[1] = stability in rat blood plasma; format: in vitro ADME; details: up to 120 min
Outline: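 Test compound from DMSO was added to male Wistar rat blood plasma at 1 or 10 μM final. Samples were taken at 0, 10, 20, 30, 60 and 120 min, quenched with ice-cold acetonitrile, and centrifuged. Parent compound was quantified by LC-MS/MS, and t1/2 was calculated from its decline.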

[2] = test system: JNK mediated c-Jun(Ser73) phosphorylation; assay: quantitative western blot p-c-Jun; format: cell-based, human
Outline: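 SH-SY5Y cells carry a Tet-ON-inducible MKK7–MLK3 kinase-domain chimera and were kept in DMEM F12 + 1% FBS. Cells received 2 or 3 μg/mL doxycycline together with test compound. Lysates were taken after 6 h (2 or 6 h in blots) for quantitative western blot of p-c-Jun(Ser73), with α-tubulin as load control. Normalized signal was fitted to a dose-response function for EC50. Blots are representative of two independent experiments.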

[3] = metabolic stability in rat primary hepatocytes; format: in vitro ADME
Outline: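 Hepatocytes were isolated from male Wistar rats by collagenase perfusion. Test compound from DMSO was added to 1 or 10 μM final (0.1% DMSO) in William's E:Ham's F12 (1:1) medium. Samples were taken at 0–240 min, quenched with ice-cold acetonitrile, and parent compound was quantified by LC-MS/MS. A cell-free medium control was included. Clint came from parent loss; ClH and extraction ratio were predicted from Clint, with cut-offs of 0.3 and 0.7.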

[4] = LC-MS of GSH adduct formation; format: physicochemical; details: 10 mM GSH, electrospray mass spectrometry
Outline: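 Mass analysis of glutathione adducts by LC-MS with electrospray ionisation. Linear gradient from 10% to 55% eluent B over 12 min, then 95% B, returning to 10% B by 18 min. Flow 0.4 ml/min, column at 40 °C. Source 350 °C, spray voltage 5500 V, declustering potential 80 V. Raw spectra deconvoluted to neutral molecular masses.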

JNK1 C116S mutant = JNK1 C116S mutant (Homo sapiens, UniProt P45983, C116S); format: binding; details: repeat experiment, 100, 300, 1000 nM on JNK C116S surface
JNK1 C116S mutant, sequence (P45983 1-384 isoform P45983-3 C116S): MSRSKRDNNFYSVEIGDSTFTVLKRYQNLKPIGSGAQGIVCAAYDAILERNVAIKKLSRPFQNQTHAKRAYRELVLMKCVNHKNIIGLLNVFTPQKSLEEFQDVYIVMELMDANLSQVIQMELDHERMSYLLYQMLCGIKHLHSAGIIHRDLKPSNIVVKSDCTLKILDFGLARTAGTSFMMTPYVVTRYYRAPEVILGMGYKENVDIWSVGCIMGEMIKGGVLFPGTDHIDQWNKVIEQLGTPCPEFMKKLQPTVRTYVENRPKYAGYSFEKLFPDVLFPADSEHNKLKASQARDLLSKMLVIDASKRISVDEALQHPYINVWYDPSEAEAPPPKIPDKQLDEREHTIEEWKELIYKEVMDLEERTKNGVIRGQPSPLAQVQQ

[5] = test system: p38-mediated MK2 phosphorylation; assay: phospho-MK2 western blot in HEK293T MKK6EE cells; format: cell-based, human; details: doxycycline, JNK inhibitors 3 μM
Outline: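 HEK293T MKK6EE cells allow p38-specific activation through doxycycline-inducible expression of constitutively active MKK6EE. Phospho-MK2 was read by western blot with a fluorescent secondary antibody and infrared imaging. α-Tubulin served as load control, and anti-FLAG monitored transgene expression.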

JNK1 WT = JNK1 WT (Homo sapiens, UniProt P45983); assay: SPR kinetic binding, wild-type JNK1 surface
JNK1 WT, sequence (P45983 1-384 isoform P45983-3): as the sequence (P45983 1-384 isoform P45983-3 C116S) above, with S116C counted along it

[6] = test system: JNK mediated c-Jun phosphorylation; assay: sorbitol stimulated c-Jun phosphorylation, western blot, HEK293T cells; format: cell-based, human; details: sorbitol 15 min, inhibitor 1 µM added 2 h before
Outline: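 HEK293T cells seeded at 50,000/well and grown to confluence (~24 h) in DMEM with 10% FBS, then serum-starved 16 h. Inhibitor in 50% DMSO added 2 h before 0.35 M sorbitol for 15 min; final DMSO 0.1%, with a DMSO-only control. Cells chilled on ice, pelleted, washed in cold PBS and lysed in SDS loading buffer. Lysates run on 10% Tris-glycine gels and blotted to nitrocellulose for phospho-JNK and phospho-c-Jun.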

JNK1, sequence (P45983 1-384 isoform P45983-3): as the sequence (P45983 1-384 isoform P45983-3 C116S) above, with S116C counted along it

| IC50 (JNK1) [µM] | half-life / stability in plasma [1] | Western blot p-c-Jun(Ser73) EC50/IC50 ([2]; SH-SY5Y MKK7 ACT cells, 6 h DOX stimulation) | hepatic extraction (class) ([3]; cut-off 0.3 low/intermediate, 0.7 intermediate/high) | in vivo hepatic clearance (ClH), predicted ([3]; predicted from Clint measured in rat primary hepatocyte cultures) [mL/min/kg] | k1, parallel measurement (JNK1 C116S mutant) [M⁻¹ s⁻¹] | k2, parallel measurement (JNK1 C116S mutant) [s⁻¹] | k3, new experiment calculated with the newly determined k1, k2 (JNK1 WT; 1, 3, 15 nM on JNK WT surface) [s⁻¹] | k3, parallel measurement (JNK1 WT; new experiment (for CA-IN-8: a, 15, 40, 70 nM) on JNK WT surface) [s⁻¹] | Structure (SMILES) | effect on c-Jun(Ser73) phosphorylation ([2]; SH-SY5Y MKK7 ACT, 2 or 6 h DOX, inhibitor 50 nM or 1 µM) | GSH adduct formation [4] | effect on p38-mediated MK2 phosphorylation [5] | effect on c-Jun phosphorylation [6] |
| --- | --- | --- | --- | --- | --- | --- | --- | --- | --- | --- | --- | --- | --- |
| 5.33 ± 0.232 | – | – | – | – | – | – | – | – | CC(=O)Nc1cccc(C(=O)Nc2ccc(Nc3nccc(-c4cccnc4)n3)c(C)c2)c1 [IN-8a] | – | – | – | – |
| – | stable | ~ 0.7 μM | low | 10.1 | 1492000 | 0.1676 | 0.03454 | 0.03181 | Cc1cc(NC(=O)c2cccc(NC(=O)/C=C/CN(C)C)c2)ccc1Nc1nccc(-c2cccnc2)n1 [JNK-IN-8] | can block c-Jun phosphorylation | irreversible covalent adduct formation with GSH | do not affect | efficiently blocked JNK mediated c-Jun phosphorylation |
